Test results: article PMC4750707 (Antimicrobial Agents and Chemotherapy, 2016)
Converted amounts (≈) assume the structure as drawn.

Legend:
E. coli PBP1b = target: T1, E. coli PBP1b (Escherichia coli, UniProt P02919); experiment: PBP competition assay with Bocillin FL; assay type: binding
T1 sequence (P02919 1-844): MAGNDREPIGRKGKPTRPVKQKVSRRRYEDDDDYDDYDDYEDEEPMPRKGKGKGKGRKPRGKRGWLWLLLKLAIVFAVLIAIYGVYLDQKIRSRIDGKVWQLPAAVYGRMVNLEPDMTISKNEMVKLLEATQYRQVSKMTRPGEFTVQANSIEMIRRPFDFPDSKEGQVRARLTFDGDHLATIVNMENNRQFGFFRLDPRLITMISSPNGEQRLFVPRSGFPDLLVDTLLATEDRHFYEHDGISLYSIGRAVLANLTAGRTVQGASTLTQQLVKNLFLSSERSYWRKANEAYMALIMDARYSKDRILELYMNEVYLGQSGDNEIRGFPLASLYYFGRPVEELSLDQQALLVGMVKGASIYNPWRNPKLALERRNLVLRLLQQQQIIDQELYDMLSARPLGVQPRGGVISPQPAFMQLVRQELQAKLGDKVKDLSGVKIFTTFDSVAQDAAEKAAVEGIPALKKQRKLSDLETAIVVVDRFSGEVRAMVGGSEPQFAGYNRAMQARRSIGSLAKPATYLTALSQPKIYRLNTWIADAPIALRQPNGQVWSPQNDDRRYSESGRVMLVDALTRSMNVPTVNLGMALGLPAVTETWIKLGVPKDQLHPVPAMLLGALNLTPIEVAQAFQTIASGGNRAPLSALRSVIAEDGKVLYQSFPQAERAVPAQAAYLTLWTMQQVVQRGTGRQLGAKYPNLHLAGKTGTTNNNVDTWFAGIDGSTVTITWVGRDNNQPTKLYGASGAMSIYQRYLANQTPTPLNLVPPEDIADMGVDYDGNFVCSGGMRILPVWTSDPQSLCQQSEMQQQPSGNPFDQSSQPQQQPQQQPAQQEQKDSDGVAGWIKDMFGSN
Procedure, shortened: (§1)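 E. coli K-12 or P. aeruginosa 1771 grown in BHI at 35°C to A600 ~1.5. Cells in 50 mM phosphate pH 7.0 were French-pressed; membranes pelleted at 150,000 × g. Membranes (10–20 μg protein) were pre-incubated with test compound 10 min at 30°C, then Bocillin FL (100 μM final) 20 min. SDS-PAGE, fluorescence scan. IC50 in μg/ml from ≥8 concentrations versus no-drug control.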

E. coli = experiment: Broth microdilution MIC; assay type: cell-based; details: Escherichia coli
Procedure, shortened: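 MICs by CLSI broth microdilution in cation-adjusted Mueller-Hinton broth. Strains grown in BHI broth at 35°C: E. coli K-12, P. aeruginosa 1771 and S. aureus ATCC 29213. H. influenzae Rd grown in BHI with Haemophilus test medium supplement (hemin and β-NAD, 15 μg/ml each).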

E. coli PBP1a = target: T2, E. coli PBP1a (Escherichia coli, UniProt P02918); experiment: PBP competition assay with Bocillin FL; assay type: binding
T2 sequence (P02918 1-850): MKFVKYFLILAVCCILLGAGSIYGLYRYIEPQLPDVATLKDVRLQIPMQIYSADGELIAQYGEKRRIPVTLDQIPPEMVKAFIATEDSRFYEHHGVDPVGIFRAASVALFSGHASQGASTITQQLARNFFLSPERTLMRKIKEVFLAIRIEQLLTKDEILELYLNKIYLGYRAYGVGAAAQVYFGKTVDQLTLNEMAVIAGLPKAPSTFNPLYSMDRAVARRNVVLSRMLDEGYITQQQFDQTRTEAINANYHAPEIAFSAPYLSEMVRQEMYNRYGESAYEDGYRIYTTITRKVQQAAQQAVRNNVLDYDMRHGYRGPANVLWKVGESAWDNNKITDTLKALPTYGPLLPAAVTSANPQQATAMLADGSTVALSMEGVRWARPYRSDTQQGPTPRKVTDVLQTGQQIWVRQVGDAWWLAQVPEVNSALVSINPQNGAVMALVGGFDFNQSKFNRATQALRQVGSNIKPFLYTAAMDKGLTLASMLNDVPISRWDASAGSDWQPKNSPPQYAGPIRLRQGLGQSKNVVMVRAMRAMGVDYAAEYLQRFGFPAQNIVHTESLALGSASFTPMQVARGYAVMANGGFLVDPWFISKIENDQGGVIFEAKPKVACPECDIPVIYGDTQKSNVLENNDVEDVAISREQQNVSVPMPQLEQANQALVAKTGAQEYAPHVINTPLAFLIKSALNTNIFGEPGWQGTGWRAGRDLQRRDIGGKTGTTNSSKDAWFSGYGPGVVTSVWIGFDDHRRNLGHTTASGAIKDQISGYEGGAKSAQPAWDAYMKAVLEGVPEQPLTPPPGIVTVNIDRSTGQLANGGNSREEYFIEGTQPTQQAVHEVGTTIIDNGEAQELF
Procedure, shortened: as §1

P. aeruginosa PBP1a = P. aeruginosa PBP1a (Pseudomonas aeruginosa, UniProt Q07806); experiment: PBP competition assay with Bocillin FL; assay type: binding
Procedure, shortened: as §1

E. coli PBP4 = E. coli PBP4 (Escherichia coli, UniProt P24228); experiment: PBP competition assay with Bocillin FL; assay type: binding
Procedure, shortened: as §1

P. aeruginosa PBP2 = target: T3, P. aeruginosa PBP2 (Pseudomonas aeruginosa, UniProt Q9X6V3); experiment: PBP competition assay with Bocillin FL; assay type: binding
T3 sequence (Q9X6V3 1-646): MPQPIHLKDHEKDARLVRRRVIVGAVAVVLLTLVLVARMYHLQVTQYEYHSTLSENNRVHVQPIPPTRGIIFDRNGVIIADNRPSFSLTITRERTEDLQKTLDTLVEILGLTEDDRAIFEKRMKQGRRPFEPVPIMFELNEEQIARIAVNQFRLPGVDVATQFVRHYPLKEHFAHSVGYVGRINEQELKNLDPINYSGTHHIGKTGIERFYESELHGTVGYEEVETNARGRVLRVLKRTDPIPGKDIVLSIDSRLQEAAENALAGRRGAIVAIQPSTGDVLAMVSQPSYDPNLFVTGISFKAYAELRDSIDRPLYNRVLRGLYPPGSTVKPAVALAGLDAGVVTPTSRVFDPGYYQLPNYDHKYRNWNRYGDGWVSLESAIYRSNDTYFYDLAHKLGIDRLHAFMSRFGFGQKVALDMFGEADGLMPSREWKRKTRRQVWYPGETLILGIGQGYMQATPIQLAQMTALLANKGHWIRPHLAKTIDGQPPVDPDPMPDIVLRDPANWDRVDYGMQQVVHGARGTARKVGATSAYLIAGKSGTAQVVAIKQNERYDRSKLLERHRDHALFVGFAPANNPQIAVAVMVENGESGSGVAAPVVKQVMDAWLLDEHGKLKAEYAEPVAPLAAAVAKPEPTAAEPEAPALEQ
Procedure, shortened: as §1

Structure (SMILES)	IC50 (E. coli PBP1b)	MIC (E. coli)	IC50 (E. coli PBP1a)	IC50 (P. aeruginosa PBP1a)	IC50 (E. coli PBP4)	IC50 (P. aeruginosa PBP2)
NC(=O)[C@@H]1CC[C@@H]2CN1C(=O)N2OS(=O)(=O)O [AVI, avibactam]	> 49 µM	8 µg/mL (≈ 30.2 µM)	> 49 µM	> 49 µM	> 49 µM	4.15 µM
CC(C)(O/N=C(\C(=O)N[C@@H]1C(=O)N2C(C(=O)[O-])=C(C[n+]3ccccc3)CS[C@H]12)c1csc(N)n1)C(=O)O [CAZ, ceftazidime]	14.6 µM	0.5 µg/mL (≈ 0.915 µM)	27.4 µM	0.348 µM	> 45.7 µM	> 45.7 µM
CC1(C)S[C@@H]2[C@H](/N=C/N3CCCCCC3)C(=O)N2[C@H]1C(=O)O [MEC, amdinocillin]	> 39.9 µM	0.06 to 0.1 µg/mL (≈ 0.184 to 0.307 µM)	> 39.9 µM	> 39.9 µM	> 39.9 µM	0.645 µM
